This note sets out measurements from ChEMBL document CHEMBL1131157, “Potent and selective non-cysteine-containing inhibitors of protein farnesyltransferase” (J Med Chem, 1998).

The target of test [1] is Protein farnesyltransferase (Bos taurus, UniProt P29702+P49355). Description: In vitro inhibition of farnesyltransferase from bovine brain.
For test [2], the system named is NIH3T3. Briefly: (§1) Inhibition of Ha-Ras processing in NIH3T3 Ras transformed cells. To be noted: Mus musculus. Format: functional, cell-based, Homo sapiens. Summed up:
(§2)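 Subconfluent Ras-transformed NIH3T3 cells dosed with compounds; lysates boiled 5 min in Laemmli buffer, resolved on 15% Tris-glycine gel, blotted to nitrocellulose, probed with anti-Ras antibody Y13-238; bands by ECL, quantified by densitometry. Single determinations unless limits given; assay reliability ±50-100%.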

For test [3], the system named is NIH3T3. The description is as §1. Format: functional, Homo sapiens. To be noted: Mus musculus, read-out: ED50 (the source's name). Summed up:
as §2

As a reminder, the IC50 is the concentration needed to halve the response being measured. Read a low IC50 as higher potency.

On to `CSCC[C@H](NC(=O)c1ccc(NCc2cccnc2)cc1-c1ccccc1C)C(=O)O`, for which it took 0.0015 µM to reach half-maximal inhibition in test [1] (IC50).
With `CSCC[C@H](NC(=O)c1ccc(CSc2cccnc2)cc1-c1ccccc1)C(=O)O`, the EC50 in the test on NIH3T3 [2] was found to be 10 µM. This compound also gave an IC50 in test [1] of 0.01 µM.
For `CSCC[C@H](NC(=O)c1ccc(COc2cccnc2)cc1-c1ccccc1C(F)(F)F)C(=O)O`, in that order: 0.3 µM and 0.0005 µM.
The compound `CSCC[C@H](NC(=O)c1ccc(OCc2cccnc2)cc1-c1ccccc1)C(=O)O` had an IC50 in test [1] of 0.0066 µM.
For `CCc1ccccc1-c1cc(COc2cccnc2)ccc1C(=O)N[C@@H](CCSC)C(=O)O`, in the test with NIH3T3 [2], the EC50 is under 0.1 µM. Moreover, the 50% inhibitory concentration (IC50) in test [1] worked out at 0.00035 µM.
For `CSCC[C@H](NC(=O)c1ccc(COc2cccnc2)cc1-c1ccccc1Cl)C(=O)O`, in that order: 0.4 µM and 0.00061 µM.
The compound `CCCC[C@H](NC(=O)c1ccc(COc2cccnc2)cc1-c1ccccc1)C(=O)O` registered a half-inhibitory concentration (IC50) in test [1] of over 1 µM.
Compound `CSCC[C@H](NC(=O)c1ccc(COc2cccnc2)cc1-c1cccc(C)c1)C(=O)O` gave an IC50 in test [1] of 0.0054 µM. That is a single-digit nanomolar value.
`CSCC[C@H](NC(=O)c1ccc(CNc2cccnc2)cc1-c1ccccc1)C(=O)O` had an EC50 in the test with NIH3T3 [2] of 10 µM. The same compound showed an IC50 in test [1] of 0.0068 µM.
In the case of `CSCC[C@@H](NC(=O)c1ccc(CNc2cccnc2)cc1-c1ccccc1)C(=O)O`, half-maximal inhibition in test [1] (IC50) was put at 0.14 µM.
Consider `COC(=O)[C@H](CCSC)NC(=O)c1ccc(NC[C@@H](N)CS)cc1-c1ccccc1`, for which, in the test with NIH3T3 [3], the EC50 was 0.2 µM.
In test [1], `CSCC[C@H](NC(=O)c1ccc(NC(=O)c2cccnc2)cc1-c1ccccc1C)C(=O)O` had an IC50 of 0.0016 µM. In other words, the single-digit nanomolar range.
Compound `COc1ccc(-c2cc(COc3cccnc3)ccc2C(=O)N[C@@H](CCSC)C(=O)O)cc1` yielded an IC50 in test [1] of 0.23 µM.
Still for that read-out and setting: next, `CSCC[C@H](NC(=O)c1ccc(COc2cccnc2)cc1-c1ccc(C)cc1)C(=O)O`: 0.36 µM; `COc1cccc(-c2cc(COc3cccnc3)ccc2C(=O)N[C@@H](CCSC)C(=O)O)c1`: 0.012 µM; `CSCC[C@H](NC(=O)c1ccc(NC(=O)c2ccccn2)cc1-c1ccccc1)C(=O)O`: over 1 µM.
On to `CSCC[C@H](NC(=O)c1ccc(NC(=O)c2ccncc2)cc1-c1ccccc1)C(=O)O`, for which, in test [1], the IC50 was over 1 µM.
On the same count and under the same terms, next, `COCC[C@H](NC(=O)c1ccc(COc2cccnc2)cc1-c1ccccc1)C(=O)O`: 1 µM.
In the case of `CSCC[C@@H](C(=O)O)N(C)C(=O)c1ccc(CNc2cccnc2)cc1-c1ccccc1`, the EC50 in the test on NIH3T3 [3] was determined as 100 µM. In test [1], this compound registered an IC50 of 0.16 µM.
As to `CSCC[C@H](NC(=O)c1ccc(COc2cccnc2)cc1-c1ccccc1C)C(=O)O`, the EC50 in the test on NIH3T3 [2] came to 0.35 µM. Besides, it took 0.0004 µM to reach half-maximal inhibition in test [1] (IC50).
The compound `COc1ccccc1-c1cc(COc2cccnc2)ccc1C(=O)N[C@@H](CCSC)C(=O)O` showed an EC50 in the test on NIH3T3 [2] of 10 µM. Further, in test [1], half-maximal inhibition (IC50) required 0.0033 µM.
On to `CS(=O)(=O)CC[C@H](NC(=O)c1ccc(CNc2cccnc2)cc1-c1ccccc1)C(=O)O`, for which the EC50 in the test on NIH3T3 [3] was 100 µM. The same compound showed an IC50 in test [1] of 0.017 µM.
`CSCC[C@H](NC(=O)c1ccc(CS(=O)(=O)c2cccnc2)cc1-c1ccccc1)C(=O)O`: the IC50 in test [1] came out at 0.55 µM. This counts as sub-micromolar.
For the compound `CSCC[C@H](NC(=O)c1ccc(COc2cccnc2)cc1-c1ccccc1)C(=O)O`, the EC50 in the test on NIH3T3 [2] amounted to 5 µM. In test [1], it took 0.0043 µM to reach half-maximal inhibition (IC50).
In turn, `CSCC[C@H](NC(=O)c1ccc(CSc2cccnc2)cc1-c1ccccc1C)C(=O)O` yielded an IC50 in test [1] of 0.00069 µM. This counts as sub-nanomolar.
The same measure, in the same setting: with `NC(=O)CC[C@H](NC(=O)c1ccc(COc2cccnc2)cc1-c1ccccc1)C(=O)O` the figure was 0.048 µM.
In the test with NIH3T3 [2], `CSCC[C@H](NC(=O)c1ccc(NCc2cccnc2)cc1-c1ccccc1)C(=O)O` showed an EC50 of 40 µM. The IC50 in test [1] turned out to be 0.02 µM.
As for `CSC[C@H](NC(=O)c1ccc(COc2cccnc2)cc1-c1ccccc1)C(=O)O`, the IC50 in test [1] was over 1 µM.
As to `CSCC[C@H](NC(=O)c1ccc(NC[C@@H](N)CS)cc1-c1ccccc1)C(=O)O`, the EC50 in the test on NIH3T3 [3] came out at 1 µM.
Turning to `CSCC[C@H](NC(=O)c1ccc(NC(=O)c2cccnc2)cc1-c1ccccc1)C(=O)O`, in the test on NIH3T3 [2], the EC50 came to 50 µM. For the same compound, the IC50 in test [1] is 0.07 µM.
